ChEMBL document CHEMBL5500351, “Active site-directed probes targeting dipeptidyl peptidases 8 and 9” (Eur J Med Chem, 2024)

molecular target: T1, Prolyl endopeptidase (Homo sapiens, UniProt P48147); test: Inhibition of recombinant human PREP
T1 sequence (P48147 whole entry): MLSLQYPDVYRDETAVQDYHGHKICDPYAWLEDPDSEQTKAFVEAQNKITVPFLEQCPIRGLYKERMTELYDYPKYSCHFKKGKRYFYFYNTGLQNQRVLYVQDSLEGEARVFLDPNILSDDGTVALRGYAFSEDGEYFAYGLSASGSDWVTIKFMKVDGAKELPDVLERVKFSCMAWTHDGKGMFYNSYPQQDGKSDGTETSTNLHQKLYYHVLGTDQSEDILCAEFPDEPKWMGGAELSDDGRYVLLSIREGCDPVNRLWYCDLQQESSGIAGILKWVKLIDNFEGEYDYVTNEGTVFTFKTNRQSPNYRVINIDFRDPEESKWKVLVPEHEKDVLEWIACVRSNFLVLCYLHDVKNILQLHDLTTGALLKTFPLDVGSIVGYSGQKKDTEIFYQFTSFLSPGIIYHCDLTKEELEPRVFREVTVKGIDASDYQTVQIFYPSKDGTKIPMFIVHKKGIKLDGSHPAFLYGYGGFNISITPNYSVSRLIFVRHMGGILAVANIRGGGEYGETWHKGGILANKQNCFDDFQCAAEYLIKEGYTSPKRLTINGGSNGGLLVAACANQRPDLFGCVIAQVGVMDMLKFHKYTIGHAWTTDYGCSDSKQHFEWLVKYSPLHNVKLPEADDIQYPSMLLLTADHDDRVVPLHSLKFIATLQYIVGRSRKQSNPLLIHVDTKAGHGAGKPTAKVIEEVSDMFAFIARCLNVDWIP
In short: (§1)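 IC50 reported as the mean ± standard deviation of three independent determinations against each protease.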

SMILES	IC50 [µM]
O=C(CCCCC1SCC2NC(=O)NC21)NCCOCCOC(=O)NC12CC3CC(CC(NCC(=O)N4Cc5ccc(F)cc5C4)(C3)C1)C2 (stereo unspecified)	> 10
O=C(NC12CC3CC(CC(NCC(=O)N4Cc5ccc(F)cc5C4)(C3)C1)C2)OCCOCCNc1ccc([N+](=O)[O-])c2nonc12	> 10
O=C(NC12CC3CC(CC(NCC(=O)N4Cc5cc(F)c(F)cc5C4)(C3)C1)C2)OCCOCCNc1ccc([N+](=O)[O-])c2nonc12	> 10
O=C(CCCCC1SCC2NC(=O)NC21)NCCOCCOC(=O)NC12CC3CC(CC(NCC(=O)N4Cc5cc(F)c(F)cc5C4)(C3)C1)C2 (stereo unspecified)	> 10
O=C(CCCCC1SCC2NC(=O)NC21)NCCOCCNC(=O)NC12CC3CC(CC(NCC(=O)N4Cc5cc(F)c(F)cc5C4)(C3)C1)C2 (stereo unspecified)	> 10
CC[N+]1=C(/C=C/C=C2/N(CCCCCC(=O)NC34CC5CC(CC(NCC(=O)N6Cc7cc(F)c(F)cc7C6)(C5)C3)C4)c3ccc(S(=O)(=O)O)cc3C2(C)C)C(C)(C)c2cc(S(=O)(=O)[O-])ccc21	> 10
O=C(CCCCC1SCC2NC(=O)NC21)NCCOCCNC(=O)NC12CC3CC(CC(NCC(=O)N4Cc5ccc(F)cc5C4)(C3)C1)C2 (stereo unspecified)	> 10
O=C(CCCCC1SCC2NC(=O)NC21)NCCOCCOCCNC(=O)NC12CC3CC(CC(NCC(=O)N4Cc5ccc(F)cc5C4)(C3)C1)C2 (stereo unspecified)	> 10
CN(C)c1cccc2c(S(=O)(=O)NCCOCCOC(=O)NC34CC5CC(CC(NCC(=O)N6Cc7cc(F)c(F)cc7C6)(C5)C3)C4)cccc12	> 10
CN(C)c1cccc2c(S(=O)(=O)NCCOCCOC(=O)NC34CC5CC(CC(NCC(=O)N6Cc7ccc(F)cc7C6)(C5)C3)C4)cccc12	> 10
O=C(CCCCC1SCC2NC(=O)NC21)NCCOCCOCCNC(=O)NC12CC3CC(CC(NCC(=O)N4Cc5cc(F)c(F)cc5C4)(C3)C1)C2 (stereo unspecified)	> 10

species on record: Homo sapiens; test: Selectivity index, ratio of IC50 for inhibition of human DPP8 expressed in baculovirus-infected Sf9 cells to IC50 for inhibition of human DPP9
In short: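 Selectivity is computed as IC50(DPP8)/IC50(DPP9). Each IC50 was measured against recombinant human DPP8 or DPP9 and is the mean of three independent measurements ± standard deviation.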

SMILES	Ratio IC50
N[C@@H](CC(=O)N1CCN(C(c2ccc(F)cc2)c2ccc(F)cc2)CC1)C(=O)N1Cc2ccccc2C1	4

molecular target: Dipeptidyl peptidase 2 (Homo sapiens, UniProt Q9UHL4); test: Inhibition of recombinant human DPP2; in short: as §1

SMILES	IC50 [µM]
O=C(CCCCC1SCC2NC(=O)NC21)NCCOCCOC(=O)NC12CC3CC(CC(NCC(=O)N4Cc5ccc(F)cc5C4)(C3)C1)C2 (stereo unspecified)	> 5
O=C(NC12CC3CC(CC(NCC(=O)N4Cc5ccc(F)cc5C4)(C3)C1)C2)OCCOCCNc1ccc([N+](=O)[O-])c2nonc12	> 5
O=C(NC12CC3CC(CC(NCC(=O)N4Cc5cc(F)c(F)cc5C4)(C3)C1)C2)OCCOCCNc1ccc([N+](=O)[O-])c2nonc12	> 5
O=C(CCCCC1SCC2NC(=O)NC21)NCCOCCOC(=O)NC12CC3CC(CC(NCC(=O)N4Cc5cc(F)c(F)cc5C4)(C3)C1)C2 (stereo unspecified)	> 5
O=C(CCCCC1SCC2NC(=O)NC21)NCCOCCNC(=O)NC12CC3CC(CC(NCC(=O)N4Cc5cc(F)c(F)cc5C4)(C3)C1)C2 (stereo unspecified)	> 5
CC[N+]1=C(/C=C/C=C2/N(CCCCCC(=O)NC34CC5CC(CC(NCC(=O)N6Cc7cc(F)c(F)cc7C6)(C5)C3)C4)c3ccc(S(=O)(=O)O)cc3C2(C)C)C(C)(C)c2cc(S(=O)(=O)[O-])ccc21	> 5
O=C(CCCCC1SCC2NC(=O)NC21)NCCOCCNC(=O)NC12CC3CC(CC(NCC(=O)N4Cc5ccc(F)cc5C4)(C3)C1)C2 (stereo unspecified)	> 5
O=C(CCCCC1SCC2NC(=O)NC21)NCCOCCOCCNC(=O)NC12CC3CC(CC(NCC(=O)N4Cc5ccc(F)cc5C4)(C3)C1)C2 (stereo unspecified)	> 5
CN(C)c1cccc2c(S(=O)(=O)NCCOCCOC(=O)NC34CC5CC(CC(NCC(=O)N6Cc7cc(F)c(F)cc7C6)(C5)C3)C4)cccc12	> 5
CN(C)c1cccc2c(S(=O)(=O)NCCOCCOC(=O)NC34CC5CC(CC(NCC(=O)N6Cc7ccc(F)cc7C6)(C5)C3)C4)cccc12	> 5
O=C(CCCCC1SCC2NC(=O)NC21)NCCOCCOCCNC(=O)NC12CC3CC(CC(NCC(=O)N4Cc5cc(F)c(F)cc5C4)(C3)C1)C2 (stereo unspecified)	> 5

molecular target: Dipeptidyl peptidase 4 (Homo sapiens, UniProt P27487); test: Inhibition of human DPP4; in short: as §1
Sequence (P27487 whole entry): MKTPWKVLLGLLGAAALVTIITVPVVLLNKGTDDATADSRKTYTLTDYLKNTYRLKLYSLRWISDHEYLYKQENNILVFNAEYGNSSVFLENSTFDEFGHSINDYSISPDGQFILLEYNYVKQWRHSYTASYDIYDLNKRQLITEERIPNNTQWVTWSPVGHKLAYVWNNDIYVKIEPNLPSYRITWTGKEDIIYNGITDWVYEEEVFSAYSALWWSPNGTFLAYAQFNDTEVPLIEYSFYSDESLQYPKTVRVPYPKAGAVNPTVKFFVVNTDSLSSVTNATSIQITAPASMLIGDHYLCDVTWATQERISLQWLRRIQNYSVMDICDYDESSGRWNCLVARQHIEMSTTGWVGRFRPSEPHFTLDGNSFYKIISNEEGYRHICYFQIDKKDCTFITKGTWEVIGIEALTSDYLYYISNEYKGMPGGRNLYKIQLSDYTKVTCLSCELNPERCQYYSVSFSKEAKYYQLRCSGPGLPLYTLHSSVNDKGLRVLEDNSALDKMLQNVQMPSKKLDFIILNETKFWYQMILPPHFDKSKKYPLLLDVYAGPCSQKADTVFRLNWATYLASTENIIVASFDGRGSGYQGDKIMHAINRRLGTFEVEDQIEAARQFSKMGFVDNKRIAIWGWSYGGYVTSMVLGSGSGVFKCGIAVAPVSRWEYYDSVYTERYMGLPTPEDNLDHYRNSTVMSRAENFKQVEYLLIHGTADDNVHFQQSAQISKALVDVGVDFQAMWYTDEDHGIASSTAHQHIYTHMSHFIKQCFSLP

SMILES	IC50 [µM]
O=C(CCCCC1SCC2NC(=O)NC21)NCCOCCOC(=O)NC12CC3CC(CC(NCC(=O)N4Cc5ccc(F)cc5C4)(C3)C1)C2 (stereo unspecified)	> 10
O=C(NC12CC3CC(CC(NCC(=O)N4Cc5ccc(F)cc5C4)(C3)C1)C2)OCCOCCNc1ccc([N+](=O)[O-])c2nonc12	0.44
O=C(NC12CC3CC(CC(NCC(=O)N4Cc5cc(F)c(F)cc5C4)(C3)C1)C2)OCCOCCNc1ccc([N+](=O)[O-])c2nonc12	1.7
O=C(CCCCC1SCC2NC(=O)NC21)NCCOCCOC(=O)NC12CC3CC(CC(NCC(=O)N4Cc5cc(F)c(F)cc5C4)(C3)C1)C2 (stereo unspecified)	> 10
O=C(CCCCC1SCC2NC(=O)NC21)NCCOCCNC(=O)NC12CC3CC(CC(NCC(=O)N4Cc5cc(F)c(F)cc5C4)(C3)C1)C2 (stereo unspecified)	> 10
CC[N+]1=C(/C=C/C=C2/N(CCCCCC(=O)NC34CC5CC(CC(NCC(=O)N6Cc7cc(F)c(F)cc7C6)(C5)C3)C4)c3ccc(S(=O)(=O)O)cc3C2(C)C)C(C)(C)c2cc(S(=O)(=O)[O-])ccc21	> 10
O=C(CCCCC1SCC2NC(=O)NC21)NCCOCCNC(=O)NC12CC3CC(CC(NCC(=O)N4Cc5ccc(F)cc5C4)(C3)C1)C2 (stereo unspecified)	> 10
O=C(CCCCC1SCC2NC(=O)NC21)NCCOCCOCCNC(=O)NC12CC3CC(CC(NCC(=O)N4Cc5ccc(F)cc5C4)(C3)C1)C2 (stereo unspecified)	> 10
CN(C)c1cccc2c(S(=O)(=O)NCCOCCOC(=O)NC34CC5CC(CC(NCC(=O)N6Cc7cc(F)c(F)cc7C6)(C5)C3)C4)cccc12	> 10
CN(C)c1cccc2c(S(=O)(=O)NCCOCCOC(=O)NC34CC5CC(CC(NCC(=O)N6Cc7ccc(F)cc7C6)(C5)C3)C4)cccc12	> 10
O=C(CCCCC1SCC2NC(=O)NC21)NCCOCCOCCNC(=O)NC12CC3CC(CC(NCC(=O)N4Cc5cc(F)c(F)cc5C4)(C3)C1)C2 (stereo unspecified)	> 10

molecular target: T2, Prolyl endopeptidase FAP (Homo sapiens, UniProt Q12884); test: Inhibition of recombinant human FAP; in short: as §1
T2 sequence (Q12884 whole entry): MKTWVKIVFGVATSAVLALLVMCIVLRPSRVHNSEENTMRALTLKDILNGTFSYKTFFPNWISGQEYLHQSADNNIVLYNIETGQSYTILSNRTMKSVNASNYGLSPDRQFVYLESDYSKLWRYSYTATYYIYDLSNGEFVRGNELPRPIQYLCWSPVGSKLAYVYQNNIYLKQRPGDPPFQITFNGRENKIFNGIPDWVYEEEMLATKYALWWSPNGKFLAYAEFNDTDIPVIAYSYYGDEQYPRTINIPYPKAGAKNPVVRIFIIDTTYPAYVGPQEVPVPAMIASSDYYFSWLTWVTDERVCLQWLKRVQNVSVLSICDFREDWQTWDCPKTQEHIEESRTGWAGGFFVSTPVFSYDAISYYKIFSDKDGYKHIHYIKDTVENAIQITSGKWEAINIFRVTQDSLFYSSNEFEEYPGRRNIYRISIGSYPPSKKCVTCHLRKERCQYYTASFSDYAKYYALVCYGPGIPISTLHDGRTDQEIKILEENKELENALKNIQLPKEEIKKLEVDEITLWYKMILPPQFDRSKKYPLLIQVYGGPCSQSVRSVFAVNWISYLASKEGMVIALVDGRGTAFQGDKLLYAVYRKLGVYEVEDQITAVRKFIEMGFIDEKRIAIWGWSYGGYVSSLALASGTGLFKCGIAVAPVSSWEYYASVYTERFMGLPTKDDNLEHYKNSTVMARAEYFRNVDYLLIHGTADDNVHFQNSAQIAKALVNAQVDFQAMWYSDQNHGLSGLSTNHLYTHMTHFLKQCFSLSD

SMILES	IC50 [µM]
O=C(CCCCC1SCC2NC(=O)NC21)NCCOCCOC(=O)NC12CC3CC(CC(NCC(=O)N4Cc5ccc(F)cc5C4)(C3)C1)C2 (stereo unspecified)	> 10
O=C(NC12CC3CC(CC(NCC(=O)N4Cc5ccc(F)cc5C4)(C3)C1)C2)OCCOCCNc1ccc([N+](=O)[O-])c2nonc12	> 10
O=C(NC12CC3CC(CC(NCC(=O)N4Cc5cc(F)c(F)cc5C4)(C3)C1)C2)OCCOCCNc1ccc([N+](=O)[O-])c2nonc12	> 10
O=C(CCCCC1SCC2NC(=O)NC21)NCCOCCOC(=O)NC12CC3CC(CC(NCC(=O)N4Cc5cc(F)c(F)cc5C4)(C3)C1)C2 (stereo unspecified)	> 10
O=C(CCCCC1SCC2NC(=O)NC21)NCCOCCNC(=O)NC12CC3CC(CC(NCC(=O)N4Cc5cc(F)c(F)cc5C4)(C3)C1)C2 (stereo unspecified)	> 10
CC[N+]1=C(/C=C/C=C2/N(CCCCCC(=O)NC34CC5CC(CC(NCC(=O)N6Cc7cc(F)c(F)cc7C6)(C5)C3)C4)c3ccc(S(=O)(=O)O)cc3C2(C)C)C(C)(C)c2cc(S(=O)(=O)[O-])ccc21	> 10
O=C(CCCCC1SCC2NC(=O)NC21)NCCOCCNC(=O)NC12CC3CC(CC(NCC(=O)N4Cc5ccc(F)cc5C4)(C3)C1)C2 (stereo unspecified)	> 10
O=C(CCCCC1SCC2NC(=O)NC21)NCCOCCOCCNC(=O)NC12CC3CC(CC(NCC(=O)N4Cc5ccc(F)cc5C4)(C3)C1)C2 (stereo unspecified)	> 10
CN(C)c1cccc2c(S(=O)(=O)NCCOCCOC(=O)NC34CC5CC(CC(NCC(=O)N6Cc7cc(F)c(F)cc7C6)(C5)C3)C4)cccc12	> 10
CN(C)c1cccc2c(S(=O)(=O)NCCOCCOC(=O)NC34CC5CC(CC(NCC(=O)N6Cc7ccc(F)cc7C6)(C5)C3)C4)cccc12	> 10
O=C(CCCCC1SCC2NC(=O)NC21)NCCOCCOCCNC(=O)NC12CC3CC(CC(NCC(=O)N4Cc5cc(F)c(F)cc5C4)(C3)C1)C2 (stereo unspecified)	> 10

species on record: Homo sapiens; test: Selectivity index, ratio of IC50 for inhibition of human DPP8 expressed in baculovirus using Ala-Pro-7-amino-4-trifluormethylcoumarin as substrate to IC50 for inhibition of human DPP9 expressed in baculovirus using Gly-Pro-AMC as substrate
In short: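 Ratio of IC50 against recombinant human DPP8 to IC50 against recombinant human DPP9, i.e. IC50(DPP8)/IC50(DPP9). Each IC50 is the mean of 3 independent measurements ± standard deviation.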

SMILES	Ratio IC50
CC(C)[C@H](N)C(=O)N1CCC[C@H]1B(O)O	3
